Data set [1] deals with T1, Dual specificity protein phosphatase 10 (Homo sapiens, UniProt Q9Y6W6).
T1 sequence (Q9Y6W6 whole entry): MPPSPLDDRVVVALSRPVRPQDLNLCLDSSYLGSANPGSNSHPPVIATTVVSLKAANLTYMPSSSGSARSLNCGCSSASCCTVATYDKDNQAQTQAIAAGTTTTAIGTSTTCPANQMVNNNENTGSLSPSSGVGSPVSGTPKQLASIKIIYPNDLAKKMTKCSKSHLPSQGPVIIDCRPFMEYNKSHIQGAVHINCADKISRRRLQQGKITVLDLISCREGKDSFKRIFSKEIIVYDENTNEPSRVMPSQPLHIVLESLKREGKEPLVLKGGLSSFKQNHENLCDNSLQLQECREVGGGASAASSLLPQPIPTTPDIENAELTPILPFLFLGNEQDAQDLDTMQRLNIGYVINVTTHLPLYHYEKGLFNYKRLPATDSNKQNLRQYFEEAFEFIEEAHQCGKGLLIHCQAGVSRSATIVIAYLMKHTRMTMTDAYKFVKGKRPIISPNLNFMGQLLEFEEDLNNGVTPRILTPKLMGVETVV
The experiment in a line: Inhibition of human MKP5 using DiFMUP as substrate after 5 mins by spectrophotometric plate reader analysis. The gist of the method: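 The […] substrate was DiFMUP. Buffer was Tris-HCl pH 8.0 with Triton X-100 and 5 mM DTT. Inhibitor was preincubated with enzyme for 5 min at 27 °C before adding substrate. Ki from nonlinear regression of initial-rate substrate–velocity data at several inhibitor concentrations; at least duplicate.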

The species named for data set [2] is Homo sapiens. The experiment in a line: Selectivity ratio of Ki for human TC-PTP to Ki for human STEP. The procedure, abridged: (§1)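 STEP, CD45, LAR and TC-PTP used pNPP (500 μM) in imidazole/NaCl pH 7.0 with Triton X-100, read at 405 nm for 20 min. MKP5 used DiFMUP in Tris-HCl pH 8.0. The enzyme's own pNPP KM was used in analysis; ratio of the Ki values.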
The species entered for data set [3] is Homo sapiens. As to the kind of experiment: Selectivity ratio of Ki for human CD45 to Ki for human STEP. The gist of the method:
as §1

The target of data set [4] is T2, Receptor-type tyrosine-protein phosphatase C (Homo sapiens, UniProt P08575).
T2 sequence (P08575 whole entry): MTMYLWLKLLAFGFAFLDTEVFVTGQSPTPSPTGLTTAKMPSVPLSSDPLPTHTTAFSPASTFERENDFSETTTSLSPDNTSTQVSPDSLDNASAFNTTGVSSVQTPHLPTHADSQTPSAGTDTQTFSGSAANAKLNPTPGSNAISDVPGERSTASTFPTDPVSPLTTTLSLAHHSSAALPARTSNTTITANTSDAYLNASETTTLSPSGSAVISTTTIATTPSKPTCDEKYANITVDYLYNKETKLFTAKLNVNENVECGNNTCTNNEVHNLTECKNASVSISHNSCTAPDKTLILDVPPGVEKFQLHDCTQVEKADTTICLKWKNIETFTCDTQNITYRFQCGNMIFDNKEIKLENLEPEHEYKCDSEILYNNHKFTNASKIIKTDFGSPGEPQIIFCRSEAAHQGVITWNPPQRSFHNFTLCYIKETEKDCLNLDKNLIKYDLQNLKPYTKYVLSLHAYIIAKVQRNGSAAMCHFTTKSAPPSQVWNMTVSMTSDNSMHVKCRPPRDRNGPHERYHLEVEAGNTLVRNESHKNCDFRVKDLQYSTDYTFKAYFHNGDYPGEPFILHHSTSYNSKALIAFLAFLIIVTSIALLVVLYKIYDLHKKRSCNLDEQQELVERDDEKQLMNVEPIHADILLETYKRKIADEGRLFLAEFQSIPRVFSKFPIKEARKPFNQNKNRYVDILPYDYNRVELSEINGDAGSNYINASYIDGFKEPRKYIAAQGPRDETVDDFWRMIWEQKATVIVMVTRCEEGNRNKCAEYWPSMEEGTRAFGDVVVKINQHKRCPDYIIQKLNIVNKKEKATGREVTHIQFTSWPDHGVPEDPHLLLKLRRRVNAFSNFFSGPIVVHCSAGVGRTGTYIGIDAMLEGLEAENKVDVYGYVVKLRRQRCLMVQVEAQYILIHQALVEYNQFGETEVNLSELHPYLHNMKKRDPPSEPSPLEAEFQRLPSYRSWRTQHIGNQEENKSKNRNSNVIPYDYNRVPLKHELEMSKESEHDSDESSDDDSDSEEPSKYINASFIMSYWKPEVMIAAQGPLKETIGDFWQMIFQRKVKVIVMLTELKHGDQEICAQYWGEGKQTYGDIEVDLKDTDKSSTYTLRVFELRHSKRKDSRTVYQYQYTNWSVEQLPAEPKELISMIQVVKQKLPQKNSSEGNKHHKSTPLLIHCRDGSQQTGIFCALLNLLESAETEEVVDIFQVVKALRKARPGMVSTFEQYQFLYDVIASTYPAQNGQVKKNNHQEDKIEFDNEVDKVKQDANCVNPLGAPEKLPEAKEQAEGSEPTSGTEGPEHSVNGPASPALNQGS
As to the kind of experiment: Inhibition of human CD45 using pNPP as substrate after 5 mins by spectrophotometric plate reader analysis. The gist of the method:
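Enzyme preincubated 5 min at 27 °C with serially diluted inhibitor (from DMSO) in imidazole/NaCl buffer pH 7.0 with 0.01% Triton X-100 and 5 mM DTT. Started with pNPP (500 μM in assay) and read at 405 nm for 20 min. The pNPP KM was measured for each enzyme. Ki from nonlinear regression of substrate–velocity curves at several inhibitor levels; at least duplicate.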

The species named for data set [5] is Homo sapiens. As to the kind of experiment: Selectivity ratio of Ki for human MKP5 to Ki for human STEP. The procedure, abridged:
as §1

Data set [6] can be described thus: Effective permeability of the compound at pH 7.4 by PAMPA. It is filed as ADME. As to conditions: read-out: Peff.

A value given as a limit tells only on which side of the number the result lay.

For orientation: Ki means a measure of affinity in units of concentration, obtained from inhibition or displacement. A low value points to higher affinity. As to `O=P(O)(O)[C@H](O)c1ccc(-c2cccc([C@H](O)c3ccc(Cl)c(Cl)c3)c2)cc1`, the Ki is greater than 500 µM in data set [1] and 270 µM in data set [4]. The Ratio Ki in the data set listed under Homo sapiens [2] was found to be 22; in the data set filed under Homo sapiens [3] it was 35.
Regarding `O=P(O)(O)[C@H](O)c1ccc(-c2cccc([C@@H](O)c3ccc(Cl)c(Cl)c3)c2)cc1`, the Ki in data set [1] and in data set [4] was 340 µM throughout. Besides, the Ratio Ki in the data set filed under Homo sapiens [5] came to 41; in the data set filed under Homo sapiens [2], 18; in the data set filed under Homo sapiens [3], 38. Also, in data set [6], the Papp is less than 0.1 ×10⁻⁶ cm/s.

The record behind these values is ChEMBL document CHEMBL2429849, “Substrate-based fragment identification for the development of selective, nonpeptidic inhibitors of striatal-enriched protein tyrosine phosphatase” (J Med Chem, 2013).
